From ChEMBL document CHEMBL1133596, “Synthesis and antitumor activities of novel pyrimidine derivatives of 2,3-O,O-dibenzyl-6-deoxy-L-ascorbic acid and 4,5-didehydro-5,6- dideoxy-L-ascorbic acid” (J Med Chem, 2000) come the findings set out here.

Experiment [1] concerns FM3A. Description: Evaluated for the inhibition of tumor cell growth of murine mammary carcinoma malignant tumor cell line (FM3A/0). Type of experiment: functional, cell-based. The following applies: Mus musculus. Put shortly:
(§1)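 Proliferation of the murine (L1210/0, FM3A/0) and human T-lymphoblast (Molt4/C8, CEM/0) lines was measured following the procedure originally described for mouse L1210 cells. IC50 is the concentration, in µg/mL, that inhibits tumour cell proliferation by 50%.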

Experiment [2] has as its system CCRF-CEM. The experiment is described as follows: Evaluated for the inhibition of tumor cell growth of Human T-Lymphocyte cells (CEM/0). Type of experiment: functional, cell-based. Put shortly:
as §1

Experiment [3] relates to L1210. Description: Evaluated for the inhibition of tumor cell growth of murine leukemia malignant tumor cell line (L1210/0). The following applies: Mus musculus. Type of experiment: functional, cell-based. In outline:
as §1

The test system of experiment [4] is HEL. Description: Evaluated for cytotoxic concentration required to reduce normal human embryonic lung (fibroblast) (HEL) cell growth by 50%. Type of experiment: functional. Put shortly: (§2)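 Normal human embryonic lung fibroblasts (HEL) were grown with compound. CC50 is the concentration, in µg/mL, that reduces HEL cell growth by 50%.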
For experiment [5], the system named is HEL. The experiment is described as follows: Evaluated for minimum cytotoxic concentration that causes a microscopically detectable alteration of normal HEL cell morphology. Type of experiment: functional. The following applies: Homo sapiens. In outline: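 HEL fibroblast cultures were examined by microscope. MCC is the lowest concentration, in µg/mL, that causes a detectable change in normal cell morphology.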

Experiment [6] concerns MOLT-4. The experiment is described as follows: Evaluated for the inhibition of tumor cell growth of Human T-Lymphocyte cells (Molt4/C8). Type of experiment: functional, cell-based. In outline:
as §1

The subject of experiment [7] is MEF. Description: Evaluated for cytotoxicity against murine embryo fibroblasts (MEF). Type of experiment: functional, Mus musculus. In outline:
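Murine embryo fibroblasts (MEF) were tested for inhibition of proliferation following the method originally described for mouse L1210 cells. Values are given as cytotoxic concentrations in µg/mL.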

Experiment [8] concerns HEL. Description: Evaluated for cytotoxic concentration required to reduce normal human embryonic lung (fibroblast) HEL cell growth by 50%. Type of experiment: functional. In outline: as §2

In brackets after ≈: the same amount, converted by molar mass.

For orientation: IC50 means the concentration that gives 50% inhibition. Low readings indicate inhibition by little substance, high ones a need for much substance. The term CC50 denotes the concentration that lowers cell viability or growth by half. Read a high CC50 as lower toxicity to the cells. As to `O=C1O/C(=C\Cn2cc(C(F)(F)F)c(=O)[nH]c2=O)C(O)=C1O`, the IC50 in experiment [1] is 162 µg/mL (≈ 506 µM); in experiment [2], more than 200 µg/mL; in experiment [3], 76.1 µg/mL (≈ 238 µM); in experiment [6], more than 200 µg/mL. In addition, the CC50 in experiment [4] is more than 50 µg/mL. Further, the MCC in experiment [5] was more than 50 µg/mL.
On to `O=C1O/C(=C\Cn2ccc(=O)[nH]c2=O)C(OCc2ccccc2)=C1O`, for which the IC50 in experiment [1], in experiment [2], in experiment [3] and in experiment [6] was more than 200 µg/mL in each case. Moreover, in experiment [4], the CC50 is more than 50 µg/mL. In experiment [5], the MCC is more than 50 µg/mL.
As to `O=c1[nH]cc(F)c(=O)[nH]1` [FLUOROURACIL], the half-inhibitory concentration (IC50) was 0.02 µg/mL (≈ 0.154 µM) in experiment [1], 1.2 µg/mL (≈ 9.23 µM) in experiment [2], 0.04 µg/mL (≈ 0.308 µM) in experiment [3] and 2.9 µg/mL (≈ 22.3 µM) in experiment [6]. In experiment [7], this compound registered a Cytotoxicity of 0.2 µg/mL.
Consider `O=C1OC(C(O)Cn2cc(C(F)(F)F)c(=O)[nH]c2=O)C(OCc2ccccc2)=C1OCc1ccccc1` (stereo not drawn), for which the half-maximal inhibitory concentration (IC50) in experiment [1] is 38.4 µg/mL (≈ 74.1 µM); in experiment [2] it was 19 µg/mL (≈ 36.6 µM); in experiment [3], 26 µg/mL (≈ 50.2 µM); in experiment [6], 47.4 µg/mL (≈ 91.4 µM). Moreover, in experiment [4], the CC50 is 31.7 µg/mL (≈ 61.1 µM). Besides, the MCC in experiment [5] came out at 50 µg/mL.
Consider `O=C1OC(C(O)Cn2ccc(=O)[nH]c2=O)C(OCc2ccccc2)=C1OCc1ccccc1` (stereo not drawn), for which the IC50 in experiment [1] amounted to 74.1 µg/mL (≈ 165 µM); in experiment [2], 68.6 µg/mL (≈ 152 µM); in experiment [3] it was 70.8 µg/mL (≈ 157 µM); in experiment [6], 67.8 µg/mL (≈ 151 µM). Further, in experiment [8], the CC50 is more than 50 µg/mL. Besides, the MCC in experiment [5] was more than 50 µg/mL.
Consider `O=c1[nH]c(=O)n([C@H]2C[C@H](O)[C@@H](CO)O2)cc1F` [FLOXURIDINE], for which the IC50 in experiment [1] came out at 0.0008 µg/mL (≈ 0.00325 µM); in experiment [2], 0.003 µg/mL (≈ 0.0122 µM); in experiment [3] it was 0.0003 µg/mL (≈ 0.00122 µM); in experiment [6], 2.6 µg/mL (≈ 10.6 µM). In experiment [7], this compound registered a Cytotoxicity of 0.0001 µg/mL.
With `O=C1O/C(=C\Cn2cc(F)c(=O)[nH]c2=O)C(O)=C1O`, the IC50 worked out at 0.78 µg/mL (≈ 2.89 µM) in experiment [1], 20.9 µg/mL (≈ 77.4 µM) in experiment [2], 1.4 µg/mL (≈ 5.18 µM) in experiment [3] and 31.8 µg/mL (≈ 118 µM) in experiment [6]. The Cytotoxicity in experiment [7] came out at 0.92 µg/mL. This compound also registered a CC50 in experiment [4] of 23 µg/mL (≈ 85.1 µM). This compound yielded an MCC in experiment [5] of more than 50 µg/mL.
As to `O=C1O/C(=C\Cn2ccc(=O)[nH]c2=O)C(O)=C1O`, the half-inhibitory concentration (IC50) in experiment [1], in experiment [2], in experiment [3] and in experiment [6] was more than 200 µg/mL throughout. Further, in experiment [4], the CC50 was more than 50 µg/mL. Also, the MCC in experiment [5] was more than 50 µg/mL.
In the case of `O=C1OC(C(O)Cn2cc(F)c(=O)[nH]c2=O)C(OCc2ccccc2)=C1OCc1ccccc1` (stereo not drawn), the IC50 in experiment [1] was found to be 52.2 µg/mL (≈ 111 µM); in experiment [2], 74 µg/mL (≈ 158 µM); in experiment [3], 65.6 µg/mL (≈ 140 µM); in experiment [6], 81.2 µg/mL (≈ 173 µM). In addition, in experiment [8], the midpoint of cytotoxicity, the CC50, lay at 33.4 µg/mL (≈ 71.3 µM). This compound also gave an MCC in experiment [5] of 50 µg/mL.
